Assay results from ChEMBL document CHEMBL3046597, “Synthesis of new carboxylesterase inhibitors and evaluation of potency and water solubility” (Chem Res Toxicol, 2001).
pIC50: −log10 of the molar value. Converted amounts (≈) assume the structure as drawn.

Experiments:
[1] = target: T1, Juvenile hormone esterase (Trichoplusia ni, UniProt P30809+P30810); test: Inhibition of Trichoplusia ni (cabbage looper) juvenile hormone esterase isolated from fifth-intsar larval stage using [3H]JH 3 as substrate incubated for 10 min prior to substrate addition measured after 15 min by liquid scintillation counting; format: protein assay
T1 sequence (P30809 whole entry): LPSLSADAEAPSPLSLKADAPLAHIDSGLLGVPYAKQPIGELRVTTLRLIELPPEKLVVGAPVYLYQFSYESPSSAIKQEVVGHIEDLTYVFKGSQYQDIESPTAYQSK
T1 sequence (P30810 whole entry): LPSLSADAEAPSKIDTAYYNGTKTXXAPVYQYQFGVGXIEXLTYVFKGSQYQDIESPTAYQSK
Procedure, shortened: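 Day-2 fifth-instar larval hemolymph collected with PTU, spun at 1000g, diluted 1:1 in 0.1 M phosphate pH 7.4 with 0.01% PTU, then diluted 300-fold in 0.1 M sodium phosphate pH 7.4 containing 0.1 mg/mL BSA. Inhibitors (DMF ≤1%) preincubated at 30 °C. JH III 5 µM final, 30 °C. Isooctane partition, aqueous-phase radioactivity counted.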

[2] = Solubility of the compound in sodium phosphate buffer at pH 7.4; format: physicochemical
[3] = target: T2, Liver carboxylesterase B-1 (Rattus norvegicus, UniProt Q63010); test: Inhibition of carboxylesterase in Fischer 344 Rattus norvegicus (rat) liver microsomes using p-nitrophenyl acetate as substrate incubated for 5 min prior to substrate addition measured for 2 min by spectrophotometric analysis
T2 sequence (Q63010 whole entry): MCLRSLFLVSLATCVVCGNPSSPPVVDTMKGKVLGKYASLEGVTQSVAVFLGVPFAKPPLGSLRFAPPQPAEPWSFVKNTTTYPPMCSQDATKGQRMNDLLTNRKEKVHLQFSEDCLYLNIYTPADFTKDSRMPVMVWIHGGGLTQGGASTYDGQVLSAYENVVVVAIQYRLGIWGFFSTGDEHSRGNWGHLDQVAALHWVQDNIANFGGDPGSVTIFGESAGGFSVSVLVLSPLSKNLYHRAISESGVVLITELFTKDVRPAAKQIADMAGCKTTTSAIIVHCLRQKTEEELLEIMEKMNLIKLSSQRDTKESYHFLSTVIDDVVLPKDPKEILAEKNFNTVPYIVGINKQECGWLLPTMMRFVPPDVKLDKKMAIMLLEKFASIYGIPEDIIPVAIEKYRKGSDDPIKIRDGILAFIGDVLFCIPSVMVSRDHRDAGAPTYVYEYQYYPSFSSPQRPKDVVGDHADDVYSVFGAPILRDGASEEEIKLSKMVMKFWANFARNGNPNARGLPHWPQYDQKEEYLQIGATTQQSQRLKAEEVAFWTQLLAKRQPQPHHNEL
Procedure, shortened: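 Livers from 8-week-old rats, perfused with 1% KCl; 100000g microsomal pellet solubilized in 1% n-octyl β-D-glucopyranoside and recentrifuged. Assayed at 0.8 mg/mL protein in 0.1 M sodium phosphate pH 7.4, 30 °C. PNPA 0.5 mM final, read at 405 nm. DMF ≤1%, solvent-corrected.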

[4] = target: T3, Liver carboxylesterase (Sus scrofa, UniProt Q29550); test: Inhibition of Sus scrofa (pig) carboxylesterase isolated from liver in using p-nitrophenyl acetate as substrate incubated for 5 min prior to substrate addition measured for 2 min by spectrophotometric analysis
T3 sequence (Q29550 whole entry): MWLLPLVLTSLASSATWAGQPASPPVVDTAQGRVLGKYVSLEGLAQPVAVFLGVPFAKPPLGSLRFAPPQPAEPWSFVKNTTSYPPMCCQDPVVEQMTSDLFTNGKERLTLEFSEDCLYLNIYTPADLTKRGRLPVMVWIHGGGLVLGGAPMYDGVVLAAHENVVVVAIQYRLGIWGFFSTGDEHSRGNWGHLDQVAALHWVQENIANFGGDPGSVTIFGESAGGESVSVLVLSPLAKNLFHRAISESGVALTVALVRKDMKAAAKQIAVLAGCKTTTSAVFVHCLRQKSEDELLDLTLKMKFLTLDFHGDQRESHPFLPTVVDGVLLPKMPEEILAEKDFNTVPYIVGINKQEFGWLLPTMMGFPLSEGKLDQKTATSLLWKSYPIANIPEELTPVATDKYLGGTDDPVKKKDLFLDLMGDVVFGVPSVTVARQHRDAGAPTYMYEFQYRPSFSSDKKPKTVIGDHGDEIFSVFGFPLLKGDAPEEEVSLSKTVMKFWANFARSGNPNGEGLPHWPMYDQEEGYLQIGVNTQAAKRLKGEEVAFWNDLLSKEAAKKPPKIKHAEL
Procedure, shortened: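 Crude porcine liver carboxylesterase, partially purified, working solution 0.02 mg total protein/mL (0.3 units/mL) in 0.1 M sodium phosphate, pH 7.4; […]. Inhibitors from DMF stocks (≤1% DMF, solvent-corrected). PNPA at 0.5 mM final, 30 °C, kinetic read at 405 nm.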

SMILES	IC50 [1] [nM]	pIC50 [3]	pIC50 [4]	solubility [2] [µM]
O=S(=O)(CCc1ccccc1)CC(O)(O)C(F)(F)F	1780	5.82	5.47	
CCCCCCCCSCC(=O)C(F)(F)F	1.6	7.43	7.43	200 (≈ 51.3 µg/mL)
CCCCCCCCCCCCS(=O)(=O)CC(O)(O)C(F)(F)F	191	7.99	6.33	
CCCCCCCCCCS(=O)(=O)CC(O)(O)C(F)(F)F	119	8.20	5.85	
CCCCCCCCCCSCC(=O)C(F)(F)F	20	6.94	6.87	

The next lines start with results.

IC50 [1] [nM]	pIC50 [3]	pIC50 [4]	SMILES	solubility [2] [µM]
147	7.61	5.25	CCCCCCCCS(=O)(=O)CC(O)(O)C(F)(F)F	1500 (≈ 460 µg/mL)
	6.79	7.12	O=C(CSCCc1ccccc1)C(F)(F)F	
	7.26	7.27	CCCCCCSCC(=O)C(F)(F)F	
354	5.89	4.41	CCCCCCS(=O)(=O)CC(O)(O)C(F)(F)F	
15	6.79	6.92	CCCCCCCCCCCCSCC(=O)C(F)(F)F	
